# Assays:
# Acinetobacter baumannii [1] = assay: Antibacterial activity against panel of 198 clinical isolates Acinetobacter baumannii assessed as inhibition of bacterial growth by microdilution method; format: functional
# Acinetobacter baumannii [2] = assay: Antibacterial activity against carbapenem susceptible Acinetobacter baumannii isolate PR-340 assessed as bacterial growth inhibition by microdilution method; format: functional
# In short: (§1)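 Broth microdilution MIC in iron-depleted (Chelex resin-treated) cation-adjusted Mueller-Hinton broth, following the protocol used for siderophore-containing antibiotics. Inoculum was lowered to 6 × 10^4 cfu/mL.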
# [3] = Antibacterial activity against carbapenem susceptible Acinetobacter nosocomialis isolate PR-365 assessed as bacterial growth inhibition by microdilution method; format: functional; in short: as §1
# Acinetobacter baumannii [4] = assay: Antibacterial activity against carbapenem resistant Acinetobacter baumannii isolate PR-325 assessed as inhibition of bacterial growth at 1:1 compound to sulbactam concentration by microdilution method; format: functional
# In short: (§2)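 Iron-depleted (Chelex-treated) cation-adjusted Mueller-Hinton broth microdilution; inoculum 6 × 10^4 cfu/mL. Test agent and sulbactam mixed 1:1 by mass and serially 2-fold diluted together. MIC in μg/mL.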
# Acinetobacter baumannii [5] = assay: Antibacterial activity against carbapenem resistant Acinetobacter baumannii isolate PR-351 assessed as inhibition of bacterial growth at 1:1 compound to sulbactam concentration by microdilution method; format: functional; in short: as §2
# Acinetobacter baumannii [6] = assay: Antibacterial activity against carbapenem resistant Acinetobacter baumannii isolate PR-384 assessed as inhibition of bacterial growth at 1:1 compound to sulbactam concentration by microdilution method; format: functional; in short: as §2
# Acinetobacter baumannii [7] = assay: Antibacterial activity against carbapenem resistant Acinetobacter baumannii isolate PR-387 assessed as inhibition of bacterial growth at 1:1 compound to sulbactam concentration by microdilution method; format: functional; in short: as §2
# [8] = Antibacterial activity against carbapenem susceptible Acinetobacter nosocomialis isolate PR-365 assessed as inhibition of bacterial growth at 1:1 compound to sulbactam concentration by microdilution method; format: functional
# In short: (§3)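 Broth microdilution MIC in Chelex-treated, iron-depleted cation-adjusted Mueller-Hinton broth, inoculum 6 × 10^4 cfu/mL. Compound and sulbactam combined 1:1 by mass in a 2-fold dilution series.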
# [9] = Antibacterial activity against carbapenem susceptible Acinetobacter nosocomialis isolate PR-491 assessed as inhibition of bacterial growth at 1:1 compound to sulbactam concentration by microdilution method; format: functional; in short: as §3
# Acinetobacter baumannii [10] = assay: Antibacterial activity against carbapenem resistant Acinetobacter baumannii isolate PR-314 assessed as inhibition of bacterial growth in presence of 20 ug/ml sulbactam by microdilution method; format: functional; conditions: dose 20 µg/ml
# Acinetobacter baumannii [11] = assay: Antibacterial activity against carbapenem resistant Acinetobacter baumannii isolate PR-325 assessed as inhibition of bacterial growth in presence of 20 ug/ml sulbactam by microdilution method; format: functional; conditions: dose 20 µg/ml
# Acinetobacter baumannii [12] = assay: Antibacterial activity against carbapenem resistant Acinetobacter baumannii isolate PR-326 assessed as inhibition of bacterial growth in presence of 20 ug/ml sulbactam by microdilution method; format: functional; conditions: dose 20 µg/ml
# Acinetobacter baumannii [13] = assay: Antibacterial activity against carbapenem resistant Acinetobacter baumannii isolate PR-423 assessed as inhibition of bacterial growth in presence of 20 ug/ml sulbactam by microdilution method; format: functional; conditions: dose 20 µg/ml
# [14] = Antibacterial activity against carbapenem susceptible Acinetobacter nosocomialis isolate PR-362 assessed as inhibition of bacterial growth in presence of 20 ug/ml sulbactam by microdilution method; format: functional; conditions: dose 20 µg/ml
# In short: (§4)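 MIC by broth microdilution using iron-depleted (Chelex-treated) cation-adjusted Mueller-Hinton broth and 6 × 10^4 cfu/mL inoculum. Compound serially diluted with sulbactam held constant at 20 μg/mL.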
# [15] = Antibacterial activity against carbapenem susceptible Acinetobacter nosocomialis isolate PR-365 assessed as inhibition of bacterial growth in presence of 20 ug/ml sulbactam by microdilution method; format: functional; conditions: dose 20 µg/ml; in short: as §4
# Acinetobacter baumannii [16] = assay: Antibacterial activity against carbapenem susceptible Acinetobacter baumannii isolate PR-452 assessed as inhibition of bacterial growth in presence of 20 ug/ml sulbactam by microdilution method; format: functional; conditions: dose 20 µg/ml; in short: as §4
# Acinetobacter baumannii [17] = assay: Antibacterial activity against carbapenem susceptible Acinetobacter baumannii isolate PR-464 assessed as inhibition of bacterial growth in presence of 20 ug/ml sulbactam by microdilution method; format: functional; conditions: dose 20 µg/ml; in short: as §4
# Acinetobacter baumannii [18] = assay: Antibacterial activity against carbapenem susceptible Acinetobacter baumannii isolate PR-478 assessed as inhibition of bacterial growth in presence of 20 ug/ml sulbactam by microdilution method; format: functional; conditions: dose 20 µg/ml; in short: as §4
# [19] = Solubility of compound in pH 7.5 phosphate buffer by nephelometry; format: physicochemical
# [20] = Permeability in human Caco-2 cells; format: ADME, cell-based
# [21] = Metabolic stability in CD-1 mouse microsomes assessed as half life; format: ADME, Microsome
# PDE3A = PDE3A (Homo sapiens, UniProt Q14432); assay: Inhibition of PDE3A (unknown origin) at 30 uM
# Chain of PDE3A (Q14432 whole entry): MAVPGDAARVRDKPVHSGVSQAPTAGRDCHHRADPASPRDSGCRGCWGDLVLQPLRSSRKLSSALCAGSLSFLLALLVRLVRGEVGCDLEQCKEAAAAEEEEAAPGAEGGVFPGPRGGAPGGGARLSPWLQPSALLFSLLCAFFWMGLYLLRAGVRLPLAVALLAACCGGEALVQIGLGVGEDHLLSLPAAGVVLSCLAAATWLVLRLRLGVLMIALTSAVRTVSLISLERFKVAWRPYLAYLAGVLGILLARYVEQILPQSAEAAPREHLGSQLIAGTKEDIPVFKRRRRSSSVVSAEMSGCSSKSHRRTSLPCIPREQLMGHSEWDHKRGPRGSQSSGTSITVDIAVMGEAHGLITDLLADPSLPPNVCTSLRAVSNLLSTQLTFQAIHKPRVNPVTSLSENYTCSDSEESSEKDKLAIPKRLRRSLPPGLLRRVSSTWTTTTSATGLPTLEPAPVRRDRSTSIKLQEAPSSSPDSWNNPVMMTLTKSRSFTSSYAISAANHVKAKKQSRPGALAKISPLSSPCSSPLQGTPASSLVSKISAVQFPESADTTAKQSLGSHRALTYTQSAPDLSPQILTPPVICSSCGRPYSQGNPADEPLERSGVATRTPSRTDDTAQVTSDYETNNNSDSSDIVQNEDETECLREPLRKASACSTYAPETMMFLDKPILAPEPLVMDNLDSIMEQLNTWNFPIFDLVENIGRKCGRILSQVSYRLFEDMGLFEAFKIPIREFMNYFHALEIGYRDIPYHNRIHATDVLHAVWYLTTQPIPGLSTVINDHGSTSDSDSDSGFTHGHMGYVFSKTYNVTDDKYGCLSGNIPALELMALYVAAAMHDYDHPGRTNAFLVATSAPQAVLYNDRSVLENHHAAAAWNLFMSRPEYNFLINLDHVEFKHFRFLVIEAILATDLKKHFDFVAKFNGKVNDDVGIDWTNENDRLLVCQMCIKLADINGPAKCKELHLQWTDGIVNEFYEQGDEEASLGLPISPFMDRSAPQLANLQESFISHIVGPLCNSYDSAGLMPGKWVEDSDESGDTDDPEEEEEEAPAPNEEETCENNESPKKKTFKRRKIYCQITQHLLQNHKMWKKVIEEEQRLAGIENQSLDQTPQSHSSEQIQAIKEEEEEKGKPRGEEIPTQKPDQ
# Pseudomonas aeruginosa [22] = assay: Antibacterial activity against wild type Pseudomonas aeruginosa isolate PR-604 assessed as inhibition of bacterial growth by microdilution method; format: functional; in short: as §1
# Pseudomonas aeruginosa [23] = assay: Antibacterial activity against wild type Pseudomonas aeruginosa isolate PR-688 leucine at 533 residue assessed as inhibition of bacterial growth by microdilution method; format: functional; in short: as §1
# Pseudomonas aeruginosa [24] = assay: Antibacterial activity against wild type Pseudomonas aeruginosa isolate PR-699 assessed as inhibition of bacterial growth by microdilution method; format: functional; in short: as §1
# Pseudomonas aeruginosa [25] = assay: Antibacterial activity against Pseudomonas aeruginosa AR-BANK#0229 infected in sc dosed thigh infection mouse model assessed as reduction in CFU treated four times at 6 hrs interval measured at 26 hrs after infection; format: functional, organism-based
# In short: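 Neutropenic mice (cyclophosphamide) inoculated intramuscularly with 1.02 × 10^6 CFU/mouse. Drug given SC at 50 and 100 mg/kg q6h at 2, 8, 14 and 20 h post-infection. Thighs harvested at 26 h and weighed. Thigh CFU/g compared with the 2 h baseline (Δ reported) and with vehicle, using one-way ANOVA with Dunnett's test.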
# [26] = Substrate activity at NDM1 (unknown origin) assessed as Kcat by measuring hydrolysis by spectrophotometry; format: ADME
# In short: (§5)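 Substrate hydrolysis (600 μM start) followed at 336 nm (Δε336 = −4362 M−1 cm−1, 0.2 cm cuvette) to completion; velocities over 10 s intervals along progress curve; Km, Vmax from double reciprocal plot, kcat = Vmax/[E].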
# [27] = Substrate activity at NDM1 (unknown origin) assessed as ratio of Kcat to Km by measuring hydrolysis by spectrophotometry; format: ADME; in short: as §5
# [28] = Substrate activity at VIM-2 (unknown origin) assessed as ratio of Kcat to Km by measuring hydrolysis by spectrophotometry; format: ADME; in short: as §5
# [29] = Substrate activity at OXA-23 (unknown origin) assessed as Kcat by measuring hydrolysis by spectrophotometry; format: ADME
# [30] = Plasma concentration in SC dosed CD-1 mouse treated four times at 6 hrs interval measured after 1 hrs; format: ADME, organism-based
# In short: (§6)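 CD-1 mice dosed SC at 50 mg/kg. Plasma sampled at 0.167 to 24 h, three individual mice per time point, reported as mean and SD in ng/mL.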
# [31] = Plasma concentration in SC dosed CD-1 mouse treated four times at 6 hrs interval measured after 2 hrs; format: ADME, organism-based; in short: as §6
# [32] = Plasma concentration in SC dosed CD-1 mouse treated four times at 6 hrs interval measured after 6 hrs; format: ADME, organism-based; in short: as §6
# [33] = Plasma concentration in SC dosed CD-1 mouse treated four times at 6 hrs interval measured after 8 hrs; format: ADME, organism-based; in short: as §6
smiles,measurement,setting,value
CC(C)(O/N=C(\C(=O)N[C@H]1CN2CC(C(=O)NCCN3C(=O)c4cc(O)c(O)cc4C3=O)=C(C(=O)O)N2C1=O)c1nc(N)sc1Cl)C(=O)O,MIC50,Acinetobacter baumannii [1],0.5 µg/mL
same,MIC90,Acinetobacter baumannii [1],> 16 µg/mL
same,MIC,Acinetobacter baumannii [2],> 16 µg/mL
same,MIC,[3],> 16 µg/mL
same,MIC,Acinetobacter baumannii [4],> 16 µg/mL
same,MIC,Acinetobacter baumannii [5],16 µg/mL
same,MIC,Acinetobacter baumannii [6],16 µg/mL
same,MIC,Acinetobacter baumannii [7],16 µg/mL
same,MIC,[8],≤ 0.25 µg/mL
same,MIC,[9],0.5 µg/mL
same,MIC,Acinetobacter baumannii [10],≤ 0.25 µg/mL
same,MIC,Acinetobacter baumannii [11],> 16 µg/mL
same,MIC,Acinetobacter baumannii [12],≤ 0.25 µg/mL
same,MIC,Acinetobacter baumannii [13],≤ 0.25 µg/mL
same,MIC,[14],≤ 0.25 µg/mL
same,MIC,[15],≤ 0.25 µg/mL
same,MIC,Acinetobacter baumannii [16],≤ 0.25 µg/mL
same,MIC,Acinetobacter baumannii [17],≤ 0.25 µg/mL
same,MIC,Acinetobacter baumannii [18],≤ 0.25 µg/mL
same,solubility kinetic,[19],> 100 µM
same,permeability,[20],Impermeable
same,t1/2,[21],> 1 h
same,inhibition at 30 µM,PDE3A,> 50%
same,MIC,Pseudomonas aeruginosa [22],≤ 0.25 µg/mL
same,MIC,Pseudomonas aeruginosa [23],> 16 µg/mL
same,MIC,Pseudomonas aeruginosa [24],> 16 µg/mL
same,Activity,Pseudomonas aeruginosa [25],Dose-Dependent Effect
same,Kcat,[26],35 s⁻¹
same,Kcat/Km,[27],20000 M⁻¹ s⁻¹
same,Kcat/Km,[28],12000 M⁻¹ s⁻¹
same,Kcat,[29],Nottraceable
same,concentration at 1 h,[30],3280 ng/mL
same,concentration at 2 h,[31],3070 ng/mL
same,concentration at 6 h,[32],1320 ng/mL
same,concentration at 8 h,[33],1200 ng/mL
